Experimental data pooled from the literature.
Each line is one published result; the experiments were not run side by side.
Target: Mitogen-activated protein kinase kinase kinase 1 (MAP3K1, Homo sapiens, UniProt Q13233)

SMILES | effect on | method | tested at | remaining binding
CSc1cccnc1N1CCN(Cc2nc3ccccc3[nH]2)CC1 | cell-free assay | competition with immobilised ligand | 1 µM | 70%
CN(C)c1nccc(-c2cnn3ncccc23)n1 | binding | – | 1 µM | 91%
CO[C@@H](C)c1c(Nc2ccc([C@H](N(C)C(=O)C3CCS(=O)(=O)CC3)C(F)(F)F)cc2)cnc2cc(Cl)nn12 | cell-free assay | competition with immobilised ligand | 1 µM | 100%
C[C@@H]1CCN(c2nccc(-c3cnn4ncccc34)n2)C1 | binding | – | 1 µM | 85%
C[C@@H](c1ccc(-n2cnc3c(N)ncnc32)cc1)N1CCc2nn(C)c(Cc3ccccc3)c2C1=O | binding | competition with immobilised ligand | 0.1 µM | 60%
COc1cnc(Nc2cccc(S(N)(=O)=O)c2)nc1N1CCN(c2ccccc2)CC1 | binding | competition with immobilised ligand | 1 µM | 100%
N[C@@H]1CCN(c2nccc(-c3cnn4ncccc34)n2)C1 | binding | – | 1 µM | 97%
Nc1ncc2c(n1)-c1c([nH]c3ccc(C#CC4CC4)cc13)CCCC2 | binding | competition with immobilised ligand | 1 µM | 97%
CN(C)c1nccc(-c2cnc3ncccn23)n1 | binding | – | 1 µM | 100%
O=C(c1ccc(Nc2ncc(Cl)c(-c3cc4ccccc4s3)n2)cc1)N1CCC(N2CCCC2)CC1 | binding | competition with immobilised ligand | 1 µM | 79%
Cc1cc(-n2nc(Cc3cc(F)cc(C(F)(F)F)c3)nc2C)ccc1C(N)=O | cell-free assay | competition with immobilised ligand | 1 µM | 100%
O=C(NCC1CCOCC1)c1n[nH]cc1NC(=O)c1c(F)cccc1F | binding | competition with immobilised ligand | 1 µM | 75%
c1cnn2ncc(-c3ccnc(N4CCC45COC5)n3)c2c1 | binding | – | 1 µM | 76%
C[C@H](NC(=O)c1cnc2n1[C@](C)(Cc1ccc(C#N)cc1)C(=O)N2c1cc(Cl)c(F)c(Cl)c1)C(=O)NC1(c2ccccn2)CC1 | cell-free assay | competition with immobilised ligand | 1 µM | 100%
CN(c1nccc(-c2cnn3ncccc23)n1)C1CC1 | binding | – | 1 µM | 81%
CCCOc1ccc([C@@H]2[C@@H](C(=O)O)[C@H](c3ccc4c(c3)OCO4)CN2CC(=O)Nc2c(CC)cccc2CC)cc1 | cell-free assay | competition with immobilised ligand | 1 µM | 80%
FC(F)(F)Oc1cccc(-c2cnc3ccc(-c4ccncc4)nn23)c1 | cell-free assay | competition with immobilised ligand | 5 µM | 80%
COc1cnc(Nc2cccc(S(N)(=O)=O)c2)nc1N1CCN(c2ccccc2)C(=O)C1 | binding | competition with immobilised ligand | 1 µM | 96%
CNC(=O)c1ccc(Nc2ncc(C(F)(F)F)c(NCc3nccnc3N(C)S(C)(=O)=O)n2)cc1 | cell-free assay | competition with immobilised ligand | 0.1 µM | 100%
O=C(NCCCN1CCOCC1)c1ccc(Nc2ncc(Cl)c(-c3ccc(Cl)s3)n2)cc1 | binding | competition with immobilised ligand | 1 µM | 100%
CS(=O)(=O)N1CCCC(NC(=O)[C@H](CCC2CCCCC2)NC(=O)c2ccc(CNc3ncnc4c3nnn4-c3ccccc3)cc2)C1 (stereo partly shown) | cell-free assay | competition with immobilised ligand | 0.1 µM | 81%
Cc1cnc(Nc2ccc(C(=O)N3CCC(N4CCCC4)CC3)cc2)nc1-c1cc2ccccc2s1 | binding | competition with immobilised ligand | 1 µM | 70%
